Blank lines part the entries; values can stand above or below the compound they belong to.
Tests used:
[1] = biological target: T1, Voltage-gated inwardly rectifying potassium channel KCNH2 (Homo sapiens, UniProt Q12809); assay: Inhibition of human ERG by patch clamp assay
[2] = Oral bioavailability in CD rat at 3 mg/kg; format: ADME, organism-based; settings: in vivo
How it was run: (§1)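 Male CD rats dosed 3.0 mg/kg po and 1.0 mg/kg iv, groups of 3 or 7 animals. Clearance, Vss, t1/2 and F are reported with ranges, and clearance is also expressed as % of liver blood flow.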

[3] = Volume of distribution at steady state in Beagle dog at 3 mg/kg, po and 1 mg/kg, iv; format: ADME, organism-based, Canis lupus familiaris; settings: in vivo, read-out: Vdss
How it was run: (§2)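 Male Beagle dogs (n = 3) dosed 3.0 mg/kg po and 1.0 mg/kg iv. Clearance, Vss, t1/2 and F are given with ranges, and clearance as % of liver blood flow. Unchanged drug excreted in urine was measured over 24 h.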

[4] = biological target: T2, Cytochrome P450 1A2 (Homo sapiens, UniProt P05177); assay: Inhibition of CYP1A2; format: ADME
T2 sequence (P05177 whole entry): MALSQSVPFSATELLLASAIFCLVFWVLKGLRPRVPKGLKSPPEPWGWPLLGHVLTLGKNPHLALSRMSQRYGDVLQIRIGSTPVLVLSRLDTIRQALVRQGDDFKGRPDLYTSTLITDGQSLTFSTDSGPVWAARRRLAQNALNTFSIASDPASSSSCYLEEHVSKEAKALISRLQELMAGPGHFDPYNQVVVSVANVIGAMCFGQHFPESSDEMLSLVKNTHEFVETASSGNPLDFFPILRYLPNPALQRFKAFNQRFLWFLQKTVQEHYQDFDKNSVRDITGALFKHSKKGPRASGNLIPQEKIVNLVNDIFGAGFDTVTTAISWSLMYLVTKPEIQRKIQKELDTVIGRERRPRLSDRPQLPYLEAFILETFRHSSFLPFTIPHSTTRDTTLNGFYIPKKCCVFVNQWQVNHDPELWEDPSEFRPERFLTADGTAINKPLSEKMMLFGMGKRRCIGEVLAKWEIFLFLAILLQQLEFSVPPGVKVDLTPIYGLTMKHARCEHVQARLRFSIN

[5] = tested on: Liver; assay: Metabolic stability in dog liver microsomes; format: ADME, Canis lupus familiaris, Microsome
[6] = tested on: Rattus norvegicus; assay: Liver blood flow in CD rat at 3 mg/kg, po and 1 mg/kg, iv; format: ADME, organism-based; settings: in vivo; how it was run: as §1
[7] = biological target: T3, Alpha-1A adrenergic receptor (Homo sapiens, UniProt P35348); assay: Binding affinity to human adrenergic alpha1A receptor expressed in rat intact fibroblasts
T3 sequence (P35348 whole entry): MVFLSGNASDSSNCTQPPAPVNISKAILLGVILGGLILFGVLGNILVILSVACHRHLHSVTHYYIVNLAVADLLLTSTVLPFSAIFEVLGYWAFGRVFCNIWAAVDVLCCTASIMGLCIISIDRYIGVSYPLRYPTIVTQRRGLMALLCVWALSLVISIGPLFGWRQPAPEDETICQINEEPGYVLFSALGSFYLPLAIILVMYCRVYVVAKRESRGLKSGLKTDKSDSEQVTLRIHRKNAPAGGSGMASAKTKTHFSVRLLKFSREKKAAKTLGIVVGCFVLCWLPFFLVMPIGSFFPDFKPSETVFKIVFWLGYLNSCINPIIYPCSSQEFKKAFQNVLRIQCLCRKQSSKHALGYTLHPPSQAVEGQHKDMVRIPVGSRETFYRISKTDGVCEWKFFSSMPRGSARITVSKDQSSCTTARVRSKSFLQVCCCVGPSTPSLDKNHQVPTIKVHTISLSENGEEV

[8] = biological target: Cytochrome P450 2C9 (Homo sapiens, UniProt P11712); assay: Inhibition of CYP2C9; format: ADME
[9] = biological target: Cytochrome P450 2D6 (Homo sapiens, UniProt P10635); assay: Inhibition of CYP2D6; format: ADME
[10] = Volume of distribution at steady state in CD rat at 3 mg/kg, po and 1 mg/kg, iv; format: ADME, organism-based; settings: in vivo, read-out: Vdss; how it was run: as §1
[11] = biological target: T4, Alpha-1B adrenergic receptor (Homo sapiens, UniProt P35368); assay: Binding affinity to human adrenergic Alpha-1B receptor expressed in rat intact fibroblasts
T4 sequence (P35368 whole entry): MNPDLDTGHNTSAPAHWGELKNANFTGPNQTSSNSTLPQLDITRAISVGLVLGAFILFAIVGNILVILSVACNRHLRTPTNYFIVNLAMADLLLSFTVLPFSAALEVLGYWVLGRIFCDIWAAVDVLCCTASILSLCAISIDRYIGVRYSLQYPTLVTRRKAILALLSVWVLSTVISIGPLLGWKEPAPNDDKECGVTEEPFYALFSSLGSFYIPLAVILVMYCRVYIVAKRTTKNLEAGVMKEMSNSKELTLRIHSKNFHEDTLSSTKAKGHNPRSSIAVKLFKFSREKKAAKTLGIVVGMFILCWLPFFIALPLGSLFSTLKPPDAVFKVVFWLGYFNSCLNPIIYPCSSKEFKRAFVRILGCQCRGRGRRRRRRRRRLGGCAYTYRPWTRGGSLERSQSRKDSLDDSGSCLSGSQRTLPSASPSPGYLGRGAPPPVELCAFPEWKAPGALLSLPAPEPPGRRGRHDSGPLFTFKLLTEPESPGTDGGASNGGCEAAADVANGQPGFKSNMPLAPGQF
How it was run: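 Plate-based calcium imaging in intact Rat1 fibroblasts expressing the human α1B adrenoceptor.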

[12] = Clearance in CD rat at 3 mg/kg, po and 1 mg/kg, iv; format: ADME, organism-based; settings: in vivo; how it was run: as §1
[13] = tested on: Canis familiaris; assay: Liver blood flow in Beagle dog at 3 mg/kg, po and 1 mg/kg, iv; format: ADME, organism-based, Canis lupus familiaris; settings: in vivo; how it was run: as §2
[14] = Oral bioavailability in Beagle dog at 3 mg/kg; format: ADME, organism-based, Canis lupus familiaris; settings: in vivo; how it was run: as §2
[15] = Unchanged drug level in Beagle dog urine at 3 mg/kg, po and 1 mg/kg, iv after 24 hrs; format: ADME, organism-based, Canis lupus familiaris; settings: read-out: Activity; how it was run: as §2
[16] = biological target: Cytochrome P450 2C19 (Homo sapiens, UniProt P33261); assay: Inhibition of CYP2C19; format: ADME
[17] = Ratio of drug level in brain to blood in CD rat at 1 mg/kg, iv; format: ADME, organism-based; set-up: dose 1 mg/kg, route intravenous; settings: read-out: BBR
[18] = tested on: Heart; assay: Cardiotoxicity in rabbit heart assessed as induction of QT interval prolongation; format: toxicity, tissue-based, Oryctolagus cuniculus
[19] = tested on: Cavia porcellus; assay: Antiallergic rhinitis activity in conscious guinea pig assessed as duration of inhibition of histamine-induced nasal congestion at 0.1 to 1 mg/ml administered intranasally; format: functional
[20] = tested on: Liver microsomes; assay: Metabolic stability in rat liver microsomes; format: ADME, Microsome
[21] = tested on: Hepatocyte; assay: Metabolic stability in human hepatocytes; format: ADME, cell-based
[22] = Clearance in Beagle dog at 3 mg/kg, po and 1 mg/kg, iv; format: ADME, organism-based, Canis lupus familiaris; settings: in vivo; how it was run: as §2
[23] = biological target: Histamine H2 receptor (Homo sapiens, UniProt P25021); assay: Binding affinity to human histamine H2 receptor
[24] = biological target: Cytochrome P450 3A4 (Homo sapiens, UniProt P08684); assay: Inhibition of CYP3A4; format: ADME
[25] = Half life in CD rat at 3 mg/kg, po and 1 mg/kg, iv; format: ADME, organism-based; settings: in vivo; how it was run: as §1
[26] = biological target: Histamine H4 receptor (Homo sapiens, UniProt Q9H3N8); assay: Binding affinity to human histamine H4 receptor
[27] = biological target: T5, Histamine H1 receptor (Homo sapiens, UniProt P35367); assay: Antagonist activity at human recombinant histamine H1 receptor expressed in intact CHO cells assessed as inhibition of histamine-induced cellular calcium mobilization at 100 nM after 30 mins by FLIPR assay; format: functional, cell-based; settings: read-out: pA2 (converted)
How it was run: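 Intact CHO cells expressing recombinant human H1; Fluo-4AM calcium dye read on FLIPR. Histamine concentration-response curves run without or with antagonist at a single 100 nM, 30 min incubation. EC50 from four-parameter logistic fit; pA2 = log(DR-1) - log[B], DR being EC50 with antagonist over control EC50.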

[28] = tested on: Liver microsomes; assay: Metabolic stability in human liver microsomes; format: ADME, Microsome
[29] = Half life in Beagle dog at 3 mg/kg, po and 1 mg/kg, iv; format: ADME, organism-based, Canis lupus familiaris; settings: in vivo; how it was run: as §2
[30] = biological target: T5, Histamine H1 receptor; assay: Antagonist activity at human recombinant histamine H1 receptor expressed in intact CHO cells assessed as inhibition of histamine-induced cellular calcium mobilization by FLIPR assay; format: functional, cell-based
How it was run: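 Human recombinant H1 receptor in intact CHO cells; inhibition of agonist-induced calcium mobilization read with Fluo-4AM in FLIPR. EC50 came from a four-parameter logistic fit, and pA2 = log(DR−1) − log[B], where DR is the EC50 ratio versus control.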

[31] = biological target: T1, Voltage-gated inwardly rectifying potassium channel KCNH2; assay: Displacement of labeled dofetilide human ERG
[32] = Lipophilicity, log D of the compound; format: physicochemical; settings: octanol/water; read-out: logD
[33] = Solubility of the compound in phosphate buffered saline at pH 7.4; format: physicochemical
[34] = Half life in Beagle dog at 2 mg/kg, po and 1 mg/kg, iv; format: ADME, organism-based, Canis lupus familiaris; settings: in vivo
[35] = Clearance in Beagle dog at 2 mg/kg, po and 1 mg/kg, iv; format: ADME, organism-based, Canis lupus familiaris; settings: in vivo
[36] = biological target: Histamine H3 receptor (Homo sapiens, UniProt Q9Y5N1); assay: Antagonist activity at human recombinant histamine H3 receptor expressed in CHO cells assessed as inhibition of histamine-induced GTP-gammaS binding; format: functional, cell-based
How it was run: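 Membranes from CHO cells transfected with cloned human H3 receptor; reduction of histamine-stimulated GTPγS binding, detected by scintillation proximity.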

[37] = tested on: Cavia porcellus; assay: Antiallergic rhinitis activity in conscious guinea pig assessed as duration of inhibition of histamine-induced nasal congestion at 1 mg/ml administered intranasally; format: functional
[38] = Oral bioavailability in Beagle dog at 2 mg/kg; format: ADME, organism-based, Canis lupus familiaris; settings: in vivo
[39] = Volume of distribution at steady state in Beagle dog at 2 mg/kg, po and 1 mg/kg, iv; format: ADME, organism-based, Canis lupus familiaris; settings: in vivo, read-out: Vdss
[40] = Bioavailability in intranasally dosed human; format: ADME, organism-based; settings: in vivo, inhaled or intranasal

Chain of Cytochrome P450 2D6 (P10635 whole entry): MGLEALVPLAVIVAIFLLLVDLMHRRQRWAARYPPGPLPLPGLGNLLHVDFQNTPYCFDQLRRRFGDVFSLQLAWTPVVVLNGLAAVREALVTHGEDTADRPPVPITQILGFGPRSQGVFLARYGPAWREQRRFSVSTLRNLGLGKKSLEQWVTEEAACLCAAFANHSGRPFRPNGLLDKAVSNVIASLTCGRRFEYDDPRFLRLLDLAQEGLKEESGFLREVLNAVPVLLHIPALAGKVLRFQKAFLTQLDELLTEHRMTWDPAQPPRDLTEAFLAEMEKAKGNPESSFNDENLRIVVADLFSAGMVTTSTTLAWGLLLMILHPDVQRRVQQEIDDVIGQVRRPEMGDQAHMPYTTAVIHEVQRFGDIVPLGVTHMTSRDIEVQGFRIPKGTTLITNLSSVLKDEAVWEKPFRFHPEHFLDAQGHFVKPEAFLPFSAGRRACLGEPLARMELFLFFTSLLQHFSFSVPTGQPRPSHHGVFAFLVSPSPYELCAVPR
T5 sequence (P35367 whole entry): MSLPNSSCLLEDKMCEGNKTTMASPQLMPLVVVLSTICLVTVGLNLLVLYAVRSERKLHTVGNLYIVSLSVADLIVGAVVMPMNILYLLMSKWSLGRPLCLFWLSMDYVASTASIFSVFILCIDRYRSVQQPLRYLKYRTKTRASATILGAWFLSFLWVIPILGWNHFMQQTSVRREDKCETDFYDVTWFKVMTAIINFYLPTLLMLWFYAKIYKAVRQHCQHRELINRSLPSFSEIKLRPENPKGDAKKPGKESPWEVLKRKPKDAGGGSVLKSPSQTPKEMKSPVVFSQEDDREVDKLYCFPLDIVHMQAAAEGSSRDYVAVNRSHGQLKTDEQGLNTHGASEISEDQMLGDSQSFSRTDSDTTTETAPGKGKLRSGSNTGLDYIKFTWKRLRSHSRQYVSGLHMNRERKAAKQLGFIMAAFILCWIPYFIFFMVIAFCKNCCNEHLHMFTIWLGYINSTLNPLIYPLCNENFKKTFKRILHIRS
T1 sequence (Q12809 whole entry): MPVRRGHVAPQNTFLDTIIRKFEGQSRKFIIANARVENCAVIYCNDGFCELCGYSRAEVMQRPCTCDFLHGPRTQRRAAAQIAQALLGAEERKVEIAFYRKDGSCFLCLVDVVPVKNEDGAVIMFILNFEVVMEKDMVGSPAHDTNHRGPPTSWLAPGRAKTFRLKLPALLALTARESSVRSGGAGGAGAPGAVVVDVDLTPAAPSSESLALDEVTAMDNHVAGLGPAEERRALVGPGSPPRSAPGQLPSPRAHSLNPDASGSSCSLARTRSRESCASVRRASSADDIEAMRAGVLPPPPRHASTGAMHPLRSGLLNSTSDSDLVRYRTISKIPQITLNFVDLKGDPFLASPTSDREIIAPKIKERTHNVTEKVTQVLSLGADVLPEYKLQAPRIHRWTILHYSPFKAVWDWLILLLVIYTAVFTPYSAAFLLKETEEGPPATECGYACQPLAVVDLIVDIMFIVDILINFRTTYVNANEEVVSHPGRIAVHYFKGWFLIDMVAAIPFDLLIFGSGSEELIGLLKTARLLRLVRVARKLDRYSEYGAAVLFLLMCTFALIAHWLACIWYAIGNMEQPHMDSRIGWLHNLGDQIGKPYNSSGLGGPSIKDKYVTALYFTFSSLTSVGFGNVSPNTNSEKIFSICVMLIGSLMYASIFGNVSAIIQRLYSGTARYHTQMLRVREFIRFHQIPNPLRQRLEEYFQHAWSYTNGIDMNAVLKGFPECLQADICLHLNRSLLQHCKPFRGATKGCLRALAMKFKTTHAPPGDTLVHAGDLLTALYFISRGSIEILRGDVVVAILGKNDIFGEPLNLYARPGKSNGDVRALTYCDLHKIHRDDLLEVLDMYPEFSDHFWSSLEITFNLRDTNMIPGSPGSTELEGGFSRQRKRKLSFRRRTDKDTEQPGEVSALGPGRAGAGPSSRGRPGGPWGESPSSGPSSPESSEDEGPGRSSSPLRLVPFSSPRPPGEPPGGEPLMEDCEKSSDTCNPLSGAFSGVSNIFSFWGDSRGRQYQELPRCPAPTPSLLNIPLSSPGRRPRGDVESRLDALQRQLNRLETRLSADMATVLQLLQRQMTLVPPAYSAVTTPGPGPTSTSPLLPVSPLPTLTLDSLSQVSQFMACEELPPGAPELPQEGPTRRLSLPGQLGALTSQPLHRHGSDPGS
Chain of Histamine H3 receptor (Q9Y5N1 whole entry): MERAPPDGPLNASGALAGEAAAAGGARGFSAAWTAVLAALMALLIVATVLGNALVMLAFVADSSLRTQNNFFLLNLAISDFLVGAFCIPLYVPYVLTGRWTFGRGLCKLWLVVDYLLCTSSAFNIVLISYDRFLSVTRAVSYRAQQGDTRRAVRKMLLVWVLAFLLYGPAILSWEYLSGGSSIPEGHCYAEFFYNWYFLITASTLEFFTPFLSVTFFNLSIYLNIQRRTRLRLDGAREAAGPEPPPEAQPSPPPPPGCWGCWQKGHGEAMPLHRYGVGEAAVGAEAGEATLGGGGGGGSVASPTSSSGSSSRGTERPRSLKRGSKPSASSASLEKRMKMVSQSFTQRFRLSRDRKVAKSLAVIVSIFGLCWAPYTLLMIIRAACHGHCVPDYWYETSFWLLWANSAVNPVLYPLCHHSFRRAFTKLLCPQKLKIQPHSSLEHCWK
Chain of Cytochrome P450 3A4 (P08684 whole entry): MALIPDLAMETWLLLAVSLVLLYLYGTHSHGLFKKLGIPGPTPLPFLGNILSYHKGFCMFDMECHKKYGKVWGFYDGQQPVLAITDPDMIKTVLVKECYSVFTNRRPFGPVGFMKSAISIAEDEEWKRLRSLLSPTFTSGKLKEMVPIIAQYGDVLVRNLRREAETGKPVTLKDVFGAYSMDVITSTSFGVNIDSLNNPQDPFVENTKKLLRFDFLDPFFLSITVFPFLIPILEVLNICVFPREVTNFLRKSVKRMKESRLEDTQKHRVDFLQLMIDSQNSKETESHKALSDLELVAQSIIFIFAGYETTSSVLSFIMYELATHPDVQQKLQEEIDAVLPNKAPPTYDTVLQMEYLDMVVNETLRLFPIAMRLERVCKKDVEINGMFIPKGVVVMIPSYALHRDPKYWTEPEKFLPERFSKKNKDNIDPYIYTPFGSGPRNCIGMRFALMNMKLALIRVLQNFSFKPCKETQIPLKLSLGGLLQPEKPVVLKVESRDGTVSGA
Chain of Histamine H2 receptor (P25021 whole entry): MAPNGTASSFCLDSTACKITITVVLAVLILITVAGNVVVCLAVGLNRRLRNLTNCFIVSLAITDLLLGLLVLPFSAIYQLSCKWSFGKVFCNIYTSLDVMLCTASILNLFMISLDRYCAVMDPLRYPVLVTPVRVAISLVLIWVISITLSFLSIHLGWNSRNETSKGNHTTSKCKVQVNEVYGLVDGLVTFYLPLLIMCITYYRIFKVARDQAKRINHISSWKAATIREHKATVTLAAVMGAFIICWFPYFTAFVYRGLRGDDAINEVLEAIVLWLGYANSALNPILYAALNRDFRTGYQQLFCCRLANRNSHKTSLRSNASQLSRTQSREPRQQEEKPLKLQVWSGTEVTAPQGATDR
Chain of Cytochrome P450 2C9 (P11712 whole entry): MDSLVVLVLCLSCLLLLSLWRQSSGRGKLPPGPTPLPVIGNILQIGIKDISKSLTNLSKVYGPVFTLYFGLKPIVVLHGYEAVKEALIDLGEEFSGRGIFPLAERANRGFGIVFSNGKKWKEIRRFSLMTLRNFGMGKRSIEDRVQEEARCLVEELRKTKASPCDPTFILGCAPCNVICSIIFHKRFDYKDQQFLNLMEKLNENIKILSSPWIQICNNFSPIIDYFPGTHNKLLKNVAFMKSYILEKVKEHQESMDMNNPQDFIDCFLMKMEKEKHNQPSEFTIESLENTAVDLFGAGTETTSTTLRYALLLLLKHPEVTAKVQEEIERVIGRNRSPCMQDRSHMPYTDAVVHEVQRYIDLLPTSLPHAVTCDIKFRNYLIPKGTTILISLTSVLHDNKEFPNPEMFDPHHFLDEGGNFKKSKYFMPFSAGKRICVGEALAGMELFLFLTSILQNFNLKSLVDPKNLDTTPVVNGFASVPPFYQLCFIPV
Chain of Cytochrome P450 2C19 (P33261 whole entry): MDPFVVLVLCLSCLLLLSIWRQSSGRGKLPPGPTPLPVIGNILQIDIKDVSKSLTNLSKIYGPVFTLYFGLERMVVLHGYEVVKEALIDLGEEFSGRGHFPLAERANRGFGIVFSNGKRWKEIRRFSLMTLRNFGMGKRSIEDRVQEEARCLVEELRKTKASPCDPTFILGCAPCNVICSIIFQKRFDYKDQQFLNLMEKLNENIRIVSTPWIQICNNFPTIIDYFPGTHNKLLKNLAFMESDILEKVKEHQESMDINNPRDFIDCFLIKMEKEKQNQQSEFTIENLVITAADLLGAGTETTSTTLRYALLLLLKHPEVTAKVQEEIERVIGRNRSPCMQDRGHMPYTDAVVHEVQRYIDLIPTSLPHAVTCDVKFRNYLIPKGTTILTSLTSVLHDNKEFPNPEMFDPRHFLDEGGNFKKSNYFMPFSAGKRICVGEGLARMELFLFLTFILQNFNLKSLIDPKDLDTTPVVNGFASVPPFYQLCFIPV

bioavailability [2]: 4% | Vd [3]: 22 L/kg | IC50 [4]: > 3000 nM | Stability [5]: Stable | LBF [6]: 35% | Ki [7]: 39.8 nM | IC50 [8]: > 3000 nM | IC50 [9]: 40 nM | Vd [10]: 3.9 L/kg | Ki [11]: 31.6 nM | clearance [12]: 30 mL/min/kg | LBF [13]: 87% | bioavailability [14]: 19% | dose excreted at 24 h [15]: < 1% | IC50 [16]: > 3000 nM | Kp [17]: 0.6 | Stability [20]: Stable | Stability [21]: Unstable | clearance [22]: 27 mL/min/kg | IC50 [23]: 10000 nM | IC50 [24]: 300 nM | half-life [25]: 2.2 h | IC50 [26]: 10000 nM | Kb [27]: 0.794 nM | Stability [28]: Stable | half-life [29]: 9.4 h | Ki [30]: 10 nM
Compound: O=c1c2ccccc2c(Cc2ccc(Cl)cc2)nn1C[C@H]1CCCN1CCCCc1ccc(OCCCN2CCCCCC2)cc1 [GSK-1004723]
inhibition (INH) [1]: Active | Activity [18]: Non-toxic | Time [19]: 72 h | IC50 [31]: 50.1 nM

logD [32]: 2.25 | solubility [33]: 144 µg/mL
Compound: CN1CCCC(n2nc(Cc3ccc(Cl)cc3)c3ccccc3c2=O)CC1.Cl (racemic) [AZELASTINE HYDROCHLORIDE]

half-life [34]: 3.2 h | bioavailability [2]: 7% | clearance [35]: 22 mL/min/kg | LBF [6]: 41% | Ki [7]: 50.1 nM | IC50 [9]: 1000 nM | Vd [10]: 1.8 L/kg | Ki [11]: 50.1 nM | clearance [12]: 35 mL/min/kg | Ki [36]: 158 nM | Kp [17]: 7.5 | bioavailability [38]: 46% | Vd [39]: 4.9 L/kg | half-life [25]: 1 h | bioavailability [40]: 40%
Compound: CN1CCCC(n2nc(Cc3ccc(Cl)cc3)c3ccccc3c2=O)CC1 (racemic) [AZELASTINE]
Time [37]: <24 h

From ChEMBL document CHEMBL1764974, “The discovery of phthalazinone-based human H1 and H3 single-ligand antagonists suitable for intranasal administration for the treatment of allergic rhinitis” (J Med Chem, 2011)
